pIC50: −log10 of the molar value. Calls of active or inactive are those of the source. The rule behind the calls is not given here.
How the values were obtained:
Trypanosoma cruzi [1] = assay: Antitrypanosomal activity against trypomastigotes stage of Trypanosoma cruzi infected in human HT1080 cells assessed as inhibition of parasite growth after 24 hrs by microscopic analysis; format: functional, organism-based; settings: HT-1080, 24 h
Method in brief: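 Trypomastigotes suspended in DMEM and incubated 24 h with a range of compound concentrations or vehicle (0.1% ethanol). Live parasites were counted microscopically, and the IC50 was determined from the concentration series.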

HT-1080 = assay: Induction of reactive oxygen species formation in human HT1080 cells at 10 to 50 µM by fluorometric analysis; format: functional, cell-based
Method in brief: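 Intracellular ROS in host HT1080 cells was measured with an intracellular ROS assay kit, read out as fluorescence intensity (RFU). H2O2 and benznidazole were included for comparison.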

Trypanosoma cruzi [2] = assay: Antitrypanosomal activity against trypomastigotes stage of Trypanosoma cruzi infected in human HT1080 cells assessed as inhibition of parasite growth at 10 uM after 24 hrs by microscopic analysis; format: functional, organism-based; settings: HT-1080
Method in brief: (§1)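 Trypomastigotes suspended in DMEM and exposed 24 h to a single compound concentration, alongside vehicle (0.1% ethanol) control and benznidazole. Live parasites were counted microscopically. Values are the mean of four independent experiments, with significance versus control by two-tailed unpaired Student's t-test.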

Trypanosoma cruzi [3] = assay: Antitrypanosomal activity against trypomastigotes stage of Trypanosoma cruzi infected in human HT1080 cells assessed as inhibition of parasite growth at 1 uM after 24 hrs by microscopic analysis; format: functional, organism-based; settings: HT-1080; method in brief: as §1

O=C(Cn1ccnc1[N+](=O)[O-])NCc1ccccc1 [BENZNIDAZOLE]
pIC50 (Trypanosoma cruzi [1]): 5.17 | Activity (HT-1080): Active

COC1=C(C(C)C)C(=O)C=C(CC(C)(C)O)C1=O
pIC50 (Trypanosoma cruzi [1]): < 5.00

COC1=C(C(C)C)C(=O)C=C(COc2cccnc2)C1=O
pIC50 (Trypanosoma cruzi [1]): < 5.00

COC1=C(C(C)C)C(=O)C=C(COc2ccccc2)C1=O
pIC50 (Trypanosoma cruzi [1]): < 5.00

COC1=C(C(C)C)C(=O)C=C(Cn2cnc([N+](=O)[O-])c2)C1=O
pIC50 (Trypanosoma cruzi [1]): < 5.00

COc1cc(C[C@@]23CCCC(C)(C)[C@@H]2CC(=O)O3)c(OC)c(OC)c1C(C)C
growth inhibition (GI) (Trypanosoma cruzi [2]): inactive

COc1c(C[C@@]23CCCC(C)(C)[C@@H]2CC(=O)O3)c(I)c(OC)c(C(C)C)c1OC
growth inhibition (GI) (Trypanosoma cruzi [2]): inactive

COC1=C(C(C)C)C(=O)C(C(C)(C)O)=C(C)C1=O
growth inhibition (GI) (Trypanosoma cruzi [2]): Active | growth inhibition (GI) (Trypanosoma cruzi [3]): Active

COC1=C(C(C)C)C(=O)C=C(COC(Cn2cncn2)c2ccc(F)cc2F)C1=O (centres undefined)
pIC50 (Trypanosoma cruzi [1]): 6.52

COc1c2c(c(OC)c(C(C)C)c1OC)C1(O)C[C@H]3C(C)(C)CCC[C@@]3(C2)O1
growth inhibition (GI) (Trypanosoma cruzi [2]): inactive

COC1=C(C(C)C)C(=O)C=C(C[C@@]23CCCC(C)(C)[C@@H]2CC(=O)O3)C1=O
growth inhibition (GI) (Trypanosoma cruzi [2]): Active | growth inhibition (GI) (Trypanosoma cruzi [3]): Active

COC1=C(C(C)C)C(=O)C=C(Cc2ccccc2)C1=O
pIC50 (Trypanosoma cruzi [1]): < 5.00

COC(=O)C[C@@H]1C(Cc2cc(OC)c(C(C)C)c(OC)c2OC)=CCCC1(C)C
growth inhibition (GI) (Trypanosoma cruzi [2]): inactive

COC1=C(C(C)C)C(=O)C=C(CC2CCCCC2)C1=O
pIC50 (Trypanosoma cruzi [1]): < 5.00

COC1=C(C(C)C)C(=O)C=C(CN(C)C(=O)c2ccccc2)C1=O
pIC50 (Trypanosoma cruzi [1]): < 5.00

COC1=C(C(C)C)C(=O)C=C(CN(C(=O)C2CCCCC2)C2CCCCC2)C1=O
pIC50 (Trypanosoma cruzi [1]): 5.62

COC1=C(C(C)C)C(=O)C=C(COC(C)C)C1=O
pIC50 (Trypanosoma cruzi [1]): < 5.00

COC1=C(C(C)C)C(=O)C=C(CC2(O)CCCCC2)C1=O
pIC50 (Trypanosoma cruzi [1]): 6.23

COC1=C(C(C)C)C(=O)C=C(CNC(=O)C2CCCCC2)C1=O
pIC50 (Trypanosoma cruzi [1]): 6.48

COC1=C(C(C)C)C(=O)C=C(COC2CCCCC2)C1=O
pIC50 (Trypanosoma cruzi [1]): < 5.00

CCCCCCCC1=CC(=O)C(C(C)C)=C(OC)C1=O
pIC50 (Trypanosoma cruzi [1]): < 5.00

COC1=C(C(C)C)C(=O)C2=C(C[C@@]34CCCC(C)(C)[C@@H]3C[C@]2(O)O4)C1=O [KOMAROVIQUINONE]
growth inhibition (GI) (Trypanosoma cruzi [2]): Active | growth inhibition (GI) (Trypanosoma cruzi [3]): Active | pIC50 (Trypanosoma cruzi [1]): 6.60 | Activity (HT-1080): Active

COC1=C(C(C)C)C(=O)C=C(CC(O)(Cn2cncn2)c2ccc(F)cc2F)C1=O (centres undefined)
pIC50 (Trypanosoma cruzi [1]): 6.27 | Activity (HT-1080): Active

COC1=C(C(C)C)C(=O)C=C(CN(C)C(=O)C2CCCCC2)C1=O
pIC50 (Trypanosoma cruzi [1]): 5.96

COC1=C(C(C)C)C(=O)C=C(CN2CCCC2=O)C1=O
pIC50 (Trypanosoma cruzi [1]): < 5.00

COC1=C(C(C)C)C(=O)C=C(Cn2cncn2)C1=O
pIC50 (Trypanosoma cruzi [1]): 5.01

COC1=C(C(C)C)C(=O)C=C(CN2C(=O)CCc3ccccc32)C1=O
pIC50 (Trypanosoma cruzi [1]): 5.70
